20 molecules from ChEMBL document CHEMBL1143595, “Synthesis and activity of substituted anthraquinones against a human filarial parasite, Brugia malayi” (2005) can be followed below.

The test system of assay [1] is Brugia malayi. Put plainly: Antifilarial activity against Brugia malayi (female) at 5 ppm in the first 5 days (100% mortality). Conditions: 120 h. The assay is classed as functional.
The subject of assay [2] is Brugia malayi. The experiment in a line: Compound causing 100% mortality of Brugia malayi female adult worms at 6.25 ppm concentration. The assay is classed as functional. The gist of the method: (§1)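 Dose-response on adult female B. malayi in RPMI 1640 with penicillin/streptomycin. Concentrations ranged from 50 to 3.12 ppm, with compounds delivered in DMSO; solvent controls received 2% DMSO. Movement and mortality were monitored daily. Read-out was days to 100% worm mortality at each concentration.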

Assay [3] has as its system Brugia malayi. Put plainly: Compound causing 100% mortality of Brugia malayi female adult worms at 3.125 ppm concentration. The assay is classed as functional. The gist of the method: as §1
In assay [4] the test system is Brugia malayi. The experiment in a line: Antifilarial activity against Brugia malayi (male) at 5 ppm in the first 5 days (100% mortality). Conditions: 120 h. The format is functional.
Assay [5] has as its system Brugia malayi. The experiment in a line: Compound causing 100% mortality of Brugia malayi female adult worms at 25 ppm concentration. The format is functional. The gist of the method: as §1
The subject of assay [6] is Brugia malayi. The experiment in a line: Compound causing 100% mortality of Brugia malayi female adult worms at 50 ppm concentration. The assay is classed as functional. The procedure, abridged:
as §1

Assay [7] deals with Brugia malayi. The experiment in a line: Compound causing 100% mortality of Brugia malayi female adult worms at 12.5 ppm concentration. The format is functional. The procedure, abridged: as §1
Assay [8] relates to Brugia malayi. Put plainly: Antifilarial activity of anthraquinone against Brugia malayi (female) at 5 ppm in the first 5 days (100% mortality). The assay is classed as functional. Conditions: 120 h.
The test system of assay [9] is Brugia malayi. The experiment in a line: Antifilarial activity against Brugia malayi (female) at 5 ppm in the first 5 days (100% mortality); NM=No Mortality. The assay is classed as functional, organism-based.
Assay [10] deals with Brugia malayi. Put plainly: Compound causing 100% mortality of Brugia malayi female adult worms at 3.125 ppm concentration; no mortality. The format is functional, organism-based. The procedure, abridged:
as §1

By mortality is commonly meant the percentage killed. Higher therefore signals fewer survivors. In the case of `COc1c(C)cc2c(c1OC)C(=O)c1ccccc1C2=O`, the mortality at 5 ppm with Brugia malayi [1] was 11%.

In the case of `Cc1cc2c(c(O)c1O)C(=O)c1ccccc1C2=O`, the Mortality is 5 days in the assay with Brugia malayi [2]; 6 days in the assay with Brugia malayi [3]; 3 days with Brugia malayi [5]; 1 days with Brugia malayi [6]; 4 days with Brugia malayi [7]. In addition, the figures for the mortality at 5 ppm in the assay on Brugia malayi [4] and in the assay on Brugia malayi [1] were 6% and 5%, respectively.

In the assay with Brugia malayi [8], `Cc1c(O)c(O)cc2c1C(=O)c1ccccc1C2=O` yielded a mortality at 5 ppm of 7%.

The molecule `O=C1c2cccc(O)c2C(=O)c2c1ccc(O)c2O` displayed a mortality at 5 ppm in the assay with Brugia malayi [1] of 14%.

Take `COc1c(C)cc2c(c1O)C(=O)c1ccccc1C2=O`: the Mortality entry in the assay on Brugia malayi [9] is “No mortality”.

`O=C1c2cc(O)cc(O)c2C(=O)c2cccc(O)c21` returned a mortality at 5 ppm in the assay on Brugia malayi [1] of 7%.

`COc1cc2c(c(C)c1OC)C(=O)c1c(O)cccc1C2=O` had a mortality at 5 ppm in the assay on Brugia malayi [1] of 9%.

Take `O=C1c2ccccc2C(=O)c2c1ccc(O)c2O` [ATHRAQUINONES A]: in the assay on Brugia malayi [1], the mortality at 5 ppm was 5%.

In the case of `COc1c(C)cc2c(c1O)C(=O)c1c(O)cccc1C2=O`, the Mortality in the assay on Brugia malayi [2] is 8 days; in the assay on Brugia malayi [10], “no mortality”; in the assay on Brugia malayi [9], “No mortality”; with Brugia malayi [5], 2 days; in the assay on Brugia malayi [6], 1 days; in the assay on Brugia malayi [7] it was 4 days.

As for `O=C1c2cc(O)c(O)c(O)c2C(=O)c2cccc(O)c21`, the mortality at 5 ppm in the assay on Brugia malayi [4] came out at 6%; with Brugia malayi [1] it was 5%.

`CCCSc1ccc2[nH]c(NC(=O)OC)nc2c1` [ALBENDAZOLE]: the mortality at 5 ppm with Brugia malayi [4] turned out to be 9%; in the assay with Brugia malayi [1], 16%.

In the case of `Cc1cc2c(c(O)c1O)C(=O)c1c(O)cccc1C2=O`, the Mortality was 5 days with Brugia malayi [2]; “no mortality” in the assay with Brugia malayi [10]; 3 days with Brugia malayi [5]; 2 days in the assay with Brugia malayi [6]; 4 days in the assay with Brugia malayi [7]. The mortality at 5 ppm in the assay on Brugia malayi [4] and in the assay on Brugia malayi [1] was 5% each time.

In the case of `O=C1c2ccccc2C(=O)c2c1cc(O)c(O)c2O`, the Mortality came out at 5 days in the assay with Brugia malayi [2]; 5 days in the assay with Brugia malayi [3]; 4 days in the assay on Brugia malayi [5]; 2 days in the assay on Brugia malayi [6]; 4 days with Brugia malayi [7]. This molecule also gave a mortality at 5 ppm with Brugia malayi [1] of 5%.

On to `O=C1c2ccc(O)c(O)c2C(=O)c2cccc(O)c21`, for which the mortality at 5 ppm in the assay on Brugia malayi [1] was determined as 9%.

Turning to `O=C1c2cccc(O)c2C(=O)c2c(O)ccc(O)c21`, the mortality at 5 ppm in the assay on Brugia malayi [1] amounted to 9%.

For `Cc1c(O)c(O)cc2c1C(=O)c1c(O)cccc1C2=O`, the mortality at 5 ppm with Brugia malayi [4] was determined as 5%; in the assay on Brugia malayi [1], 3%.

Take `O=C1c2ccccc2C(=O)c2c(O)ccc(O)c21` [QUINIZARIN]: in the assay on Brugia malayi [1], the mortality at 5 ppm is 10%.

For the molecule `O=C1c2cc(O)c(O)cc2C(=O)c2c(O)cccc21`, the mortality at 5 ppm in the assay on Brugia malayi [1] stood at 5%.

In the assay with Brugia malayi [1], `COc1cccc2c1C(=O)c1c(cc(C)c(OC)c1O)C2=O` showed a mortality at 5 ppm of 7%.

Take `O=C1c2ccccc2C(=O)c2c(O)cc(O)cc21`: in the assay with Brugia malayi [9], the Mortality entry was “No mortality”.
